Experimental data from paper PMC6744591 (Heliyon, 2019).

Tests used:
[1] = test system: alloxan induced diabetes rats; experiment: Blood glucose lowering in alloxan-induced diabetic rats; format: in vivo, Wister rats
In short: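 Alloxan at 150 mg/kg i.p. in normal saline given to Wistar rats (~190 g); rats above 120 mg/dl glucose after 5–7 days counted as diabetic. Rats fasted 12 h, water allowed, fasted throughout; 9 per group. […] Basal glucose taken first; tail-vein glucometer readings at set intervals, triplicate averages.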

[2] = Pharmacokinetics: plasma concentration of insulin in diabetic rats; format: in vivo; conditions: for Tmax: plasma insulin, HPLC-UV

Substance: insulin [Ins-solu]
- decrease in blood glucose levels ([1]; fasted, oral, 40.0 I.U/kg, glucometer, % of initial level): 1–2%
- maximum decrease in blood glucose levels ([1]; fasted, subcutaneous, 4.0 I.U/kg, at 4 h): > 60%
- time for which decrease in blood glucose level was sustained ([1]; subcutaneous, 4.0 I.U/kg): over 4 h
- Tmax ([2]; oral, 40 IU/kg): 3.0 h
- AUC ([2]; subcutaneous, 4.0 IU/kg, over 12 h, linear trapezoidal rule, mean ± SD, n = 5): 342.56 ± 30.9 µg/mL/h
- Tmax ([2]; subcutaneous, 4.0 IU/kg): 1.0 h
